Consider two molecules from ChEMBL document CHEMBL1122810 (J Med Chem, 1984).

Experiment [1] relates to Mus musculus. Nature of the experiment: Inoculation of 10 e5 L1210 cells, ip, on day 0, & treatment was started on day 1 with the administration of the compound, ip, in groups of five B6D2F1J male mice at dose 10 mg/kg. The format is functional.
For experiment [2], the system named is H35. Briefly: (§1) Cytotoxic activity with respect to methotrexate. In kind it is functional, Rattus norvegicus.
Experiment [3] has as its system H35R0.3. The description is as §1. In kind it is functional, Rattus norvegicus.
The subject of experiment [4] is L1210. Described as §1. The format is functional, Mus musculus.
The target in another experiment is T1, Dihydrofolate reductase (Mus musculus, UniProt P00375).
T1 sequence (P00375 whole entry): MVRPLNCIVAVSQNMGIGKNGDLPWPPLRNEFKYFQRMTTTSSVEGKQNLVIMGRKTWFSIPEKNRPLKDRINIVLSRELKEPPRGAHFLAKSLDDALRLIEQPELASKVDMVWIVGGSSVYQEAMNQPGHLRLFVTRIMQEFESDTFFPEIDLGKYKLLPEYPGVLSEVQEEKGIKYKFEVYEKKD
Briefly: Inhibitory activity towards dihydrofolate reductase in L1210 murine leukemia cell lines. In kind it is cell-based.

In experiment [5] the test system is H35R0.3. Briefly: Growth inhibition of H35R0.3 cell lines. In kind it is functional, cell-based. As to conditions: Rattus norvegicus. In short, it runs like this:
(§2)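 H35 rat hepatoma cells and the transport-defective H35R0.3 subline, which has normal DHFR content, were incubated with drug for 72 h, and the IC50 was determined.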

Experiment [6] relates to L1210. Nature of the experiment: Growth inhibition of L1210 cell lines. In kind it is functional, cell-based. As to conditions: Mus musculus. In short, it runs like this:
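L1210 murine leukemia cells were incubated with drug in culture for 48 h. Percent cell growth relative to untreated controls was plotted against concentration to obtain the IC50.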

The test system of experiment [7] is Mus musculus. Nature of the experiment: Inoculation of 10 e5 L1210 cells, ip, on day 0, & treatment was started on day 1 with the administration of the compound, ip, in groups of five B6D2F1J male mice at dose 40 mg/kg. The format is functional.
In experiment [8] the test system is Mus musculus. Briefly: Inoculation of 10 e5 L1210 cells, ip, on day 0, & treatment was started on day 1 with the administration of the compound, ip, in groups of five B6D2F1J male mice at dose 20 mg/kg. In kind it is functional.
Experiment [9] has as its system H35. Nature of the experiment: Growth inhibition of H35 cell lines. As to conditions: Rattus norvegicus. In kind it is functional, cell-based. In short, it runs like this:
as §2

Experiment [10] deals with Mus musculus. Nature of the experiment: Inoculation of 10 e5 L1210 cells, ip, on day 0, & treatment was started on day1 with the administration of the compound, ip, in groups of five B6D2F1J male mice at dose 0.5 mg/kg.
Experiment [11] deals with Mus musculus. Nature of the experiment: Inoculation of 10 e5 L1210 cells, ip, on day 0, & treatment was started on day1 with the administration of the compound, ip, in groups of five B6D2F1J male mice at dose 1 mg/kg. The format is functional. An outline of the steps: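 Male B6D2F1J mice, five per group, received 10^5 L1210 cells ip on day 0. From day 1, drug in sterile 0.9% NaCl was injected ip twice daily on days 1–4 and 7–10, with one double dose on each of days 5 and 6. […]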

Experiment [12] concerns Mus musculus. Briefly: Inoculation of 10 e5 L1210 cells, ip, on day 0, & treatment was started on day 1 with the administration of the compound, ip, in groups of five B6D2F1J male mice at dose 1.0 mg/kg; T=19; C=9. In kind it is functional.
Experiment [13] deals with Mus musculus. Nature of the experiment: Inoculation of 10 e5 L1210 cells, ip, on day 0, & treatment was started on day 1 with the administration of the compound, ip, in groups of five B6D2F1J male mice at dose 1.0 mg/kg; 17-22. The format is functional. An outline of the steps: (§3)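 Vehicle sterile 0.9% NaCl, ip. Dosing on days 1-10: twice daily on days 1-4 and 7-10, once daily on days 5 and 6 with a double dose given on those days. Endpoint is increase in life span (ILS) versus untreated controls. Doses are also stated as MTX-equivalent doses rounded to the nearest mg/kg.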

For experiment [14], the system named is Mus musculus. Nature of the experiment: Inoculation of 10 e5 L1210 cells, ip, on day 0, & treatment was started on day 1 with the administration of the compound, ip, in groups of five B6D2F1J male mice at dose 0.5 mg/kg. In kind it is functional.
Experiment [15] deals with Mus musculus. Briefly: Inoculation of 10 e5 L1210 cells, ip, on day 0, & treatment was started on day 1 with the administration of the compound, ip, in groups of five B6D2F1J male mice at dose 0.5 mg/kg; 14-20. The format is functional. In short, it runs like this: as §3
The subject of experiment [16] is Mus musculus. Nature of the experiment: Inoculation of 10 e5 L1210 cells, ip, on day 0, & treatment was started on day 1 with the administration of the compound, ip, in groups of five B6D2F1J male mice at dose 1.0 mg/kg.
Experiment [17] deals with Mus musculus. Briefly: Inoculation of 10 e5 L1210 cells, ip, on day 0, & treatment was started on day 1 with the administration of the compound, ip, in groups of five B6D2F1J male mice at dose 0.5 mg/kg; T =18; C=9. The format is functional.

Usually IC50 stands for the concentration needed to halve the response being measured. High values mean lower potency, low ones higher potency. What is called ILS is how much longer treated animals lived than controls.

As to `CN(Cc1cnc2nc(N)nc(N)c2n1)c1ccc(C(=O)NC(CCC(=O)NCCCCC(N)C(=O)O)C(=O)O)cc1` (stereo unspecified), the 7-day weight change with Mus musculus [1] was determined as 11%; in the experiment on Mus musculus [7] it was 2%; with Mus musculus [8] it was 5%. The Relative activity with H35 [2] is given as 0.025; in the experiment on H35R0.3 [3], 0.3; with L1210 [4], 0.032. Moreover, the IC50 on Dihydrofolate reductase worked out at 87 nM; with H35R0.3 [5] it was 6000 nM; in the experiment with L1210 [6], 760 nM; in the experiment with H35 [9], 400 nM.

As for `CN(Cc1cnc2nc(N)nc(N)c2n1)c1ccc(C(=O)N[C@@H](CCC(=O)O)C(=O)O)cc1` [METHOTREXATE], in the experiment with Mus musculus [10], the increase in lifespan (ILS) at 0.5 mg/kg came to 100%. Further, the 7-day weight change in the experiment on Mus musculus [11] was -9%; in the experiment on Mus musculus [14] it was 0%. Besides, the “median survival (days)” value in the experiment with Mus musculus [12] is 19; in the experiment on Mus musculus [17], 18. The IC50 was determined as 1800 nM in the experiment with H35R0.3 [5], 24 nM in the experiment on L1210 [6] and 10 nM with H35 [9]. Also, the figures for the Survival range in the experiment with Mus musculus [13] and with Mus musculus [15] were 22 and 20, respectively. The molecule further yielded an increase in life span (ILS) at 1 mg/kg in the experiment with Mus musculus [16] of 111%.
